“And” between values parts separate entries of the source, which are not always exact repeats. Identical values can stand only once.
Columns and labels:
[1] = tested on: HEK-293T; experiment: Multiplex assay against HEK293T; assay type: toxicity, cell-based; conditions: human, number of replicates 2
Outline: (§1)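 Cells stained live at seeding with Hoechst33342, BioTracker Green Microtubule Cytoskeleton Dye, MitoTracker Red and Annexin V Alexa Fluor 680 were imaged on a CQ1 microscope at 37°C and 5% CO2 after compound addition. Their classification by CellPathfinder machine-learning gating ran from Hoechst high-intensity objects versus normal cells, to healthy, pyknosed or fragmented nuclei among normal cells, to mitotic or apoptotic among pyknosed cells. Tubulin, mitochondrial-mass and membrane-permeability phenotypes are per cents of healthy-nucleus cells.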

[2] = tested on: Fibroblast; experiment: Multiplex assay against human fibroblast; assay type: toxicity, cell-based; conditions: number of replicates 2; outline: as §1
[3] = 12 h, 1 µM, compound concentration 1 uM
[4] = 12 h, 10 µM, compound concentration 10 uM
[5] = 24 h, 1 µM, compound concentration 1 uM
[6] = 24 h, 10 µM, compound concentration 10 uM
[7] = 48 h, 1 µM, compound concentration 1 uM
[8] = 48 h, 10 µM, compound concentration 10 uM

## COc1cc(N2CCN(C)CC2)ccc1Nc1ncc2c(n1)N(C)c1ccccc1C(=O)N2CC(F)(F)F
[1]; [3]
  Population Apoptotic (%): 31% and 35%
  Population Fragmented Nuclei (%): 3% and 2%
  Population Healthy Nuclei (%): 87% and 86%
  Population Hoechst High Intensity Objects (%): 5% and 6%
  Population Membrane Permeable-Phenotype (%): 3%
  Population Mitochondria Different-Phenotype (%): 20% and 16%
  Population Mitotic Cells (%): 68% and 64%
  Population Normal (%): 94% and 93%
  Population Pyknosed Nuclei (%): 9% and 10%
  Population Tubulin-Different-Phenotype (%): 86% and 78%
  Total Cell Count: 866 and 792
[1]; [4]
  Population Apoptotic (%): 55% and 51%
  Population Fragmented Nuclei (%): 1% and 3%
  Population Healthy Nuclei (%): 81% and 83%
  Population Hoechst High Intensity Objects (%): 13% and 12%
  Population Membrane Permeable-Phenotype (%): 5% and 4%
  Population Mitochondria Different-Phenotype (%): 49% and 52%
  Population Mitotic Cells (%): 44% and 48%
  Population Normal (%): 86% and 87%
  Population Pyknosed Nuclei (%): 16% and 13%
  Population Tubulin-Different-Phenotype (%): 95%
  Total Cell Count: 412 and 483
[1]; [5]
  Population Apoptotic (%): 27% and 32%
  Population Fragmented Nuclei (%): 3% and 5%
  Population Healthy Nuclei (%): 90% and 86%
  Population Hoechst High Intensity Objects (%): 7%
  Population Membrane Permeable-Phenotype (%): 2%
  Population Mitochondria Different-Phenotype (%): 8% and 9%
  Population Mitotic Cells (%): 72% and 67%
  Population Normal (%): 92%
  Population Pyknosed Nuclei (%): 5% and 7%
  Population Tubulin-Different-Phenotype (%): 68%
  Total Cell Count: 1356 and 1127
[1]; [6]
  Population Apoptotic (%): 42% and 49%
  Population Fragmented Nuclei (%): 3% and 4%
  Population Healthy Nuclei (%): 80% and 83%
  Population Hoechst High Intensity Objects (%): 6% and 11%
  Population Membrane Permeable-Phenotype (%): 2% and 1%
  Population Mitochondria Different-Phenotype (%): 60% and 59%
  Population Mitotic Cells (%): 57% and 50%
  Population Normal (%): 93% and 88%
  Population Pyknosed Nuclei (%): 16% and 12%
  Population Tubulin-Different-Phenotype (%): 95%
  Total Cell Count: 451 and 561
[1]; [7]
  Population Fragmented Nuclei (%): 10% and 14%
  Population Healthy Nuclei (%): 86% and 82%
  Population Hoechst High Intensity Objects (%): 11% and 10%
  Population Membrane Permeable-Phenotype (%): 4% and 6%
  Population Mitochondria Different-Phenotype (%): 2% and 0%
  Population Mitotic Cells (%): 82% and 95%
  Population Normal (%): 88% and 89%
  Population Pyknosed Nuclei (%): 3%
  Population Tubulin-Different-Phenotype (%): 51% and 48%
  Total Cell Count: 2136 and 2988
[1]; [8]
  Population Apoptotic (%): 50% and 55%
  Population Fragmented Nuclei (%): 4% and 5%
  Population Healthy Nuclei (%): 79% and 83%
  Population Hoechst High Intensity Objects (%): 8% and 11%
  Population Membrane Permeable-Phenotype (%): 7% and 11%
  Population Mitochondria Different-Phenotype (%): 37% and 31%
  Population Mitotic Cells (%): 50% and 44%
  Population Normal (%): 91% and 88%
  Population Pyknosed Nuclei (%): 15% and 11%
  Population Tubulin-Different-Phenotype (%): 91% and 94%
  Total Cell Count: 580 and 656
[2]; [3]
  Population Apoptotic (%): 50% and 44%
  Population Fragmented Nuclei (%): 14% and 10%
  Population Healthy Nuclei (%): 74% and 76%
  Population Hoechst High Intensity Objects (%): 0%
  Population Membrane Permeable-Phenotype (%): 1% and 2%
  Population Mitochondria Different-Phenotype (%): 1%
  Population Mitotic Cells (%): 50% and 55%
  Population Normal (%): 100%
  Population Pyknosed Nuclei (%): 10% and 13%
  Population Tubulin-Different-Phenotype (%): 32% and 20%
  Total Cell Count: 214 and 269
[2]; [4]
  Population Apoptotic (%): 27% and 35%
  Population Fragmented Nuclei (%): 45% and 17%
  Population Healthy Nuclei (%): 40% and 66%
  Population Hoechst High Intensity Objects (%): 4% and 0%
  Population Membrane Permeable-Phenotype (%): 1% and 3%
  Population Mitochondria Different-Phenotype (%): 7% and 11%
  Population Mitotic Cells (%): 72% and 64%
  Population Normal (%): 95% and 100%
  Population Pyknosed Nuclei (%): 14% and 16%
  Population Tubulin-Different-Phenotype (%): 57% and 67%
  Total Cell Count: 330 and 243
[2]; [5]
  Population Apoptotic (%): 75% and 29%
  Population Fragmented Nuclei (%): 17% and 18%
  Population Healthy Nuclei (%): 77% and 73%
  Population Hoechst High Intensity Objects (%): 0%
  Population Membrane Permeable-Phenotype (%): 1%
  Population Mitochondria Different-Phenotype (%): 1% and 3%

From ChEMBL document CHEMBL5303300, “EUbOPEN Chemogenomics Library - Multiplex” (2023)
